≈ marks a conversion by molar mass, not a printed value. Bounds are passed on as bounds.

For series [1], the target named is T1, Kinesin-like protein KIF11 (Homo sapiens, UniProt P52732).
T1 sequence (P52732 whole entry): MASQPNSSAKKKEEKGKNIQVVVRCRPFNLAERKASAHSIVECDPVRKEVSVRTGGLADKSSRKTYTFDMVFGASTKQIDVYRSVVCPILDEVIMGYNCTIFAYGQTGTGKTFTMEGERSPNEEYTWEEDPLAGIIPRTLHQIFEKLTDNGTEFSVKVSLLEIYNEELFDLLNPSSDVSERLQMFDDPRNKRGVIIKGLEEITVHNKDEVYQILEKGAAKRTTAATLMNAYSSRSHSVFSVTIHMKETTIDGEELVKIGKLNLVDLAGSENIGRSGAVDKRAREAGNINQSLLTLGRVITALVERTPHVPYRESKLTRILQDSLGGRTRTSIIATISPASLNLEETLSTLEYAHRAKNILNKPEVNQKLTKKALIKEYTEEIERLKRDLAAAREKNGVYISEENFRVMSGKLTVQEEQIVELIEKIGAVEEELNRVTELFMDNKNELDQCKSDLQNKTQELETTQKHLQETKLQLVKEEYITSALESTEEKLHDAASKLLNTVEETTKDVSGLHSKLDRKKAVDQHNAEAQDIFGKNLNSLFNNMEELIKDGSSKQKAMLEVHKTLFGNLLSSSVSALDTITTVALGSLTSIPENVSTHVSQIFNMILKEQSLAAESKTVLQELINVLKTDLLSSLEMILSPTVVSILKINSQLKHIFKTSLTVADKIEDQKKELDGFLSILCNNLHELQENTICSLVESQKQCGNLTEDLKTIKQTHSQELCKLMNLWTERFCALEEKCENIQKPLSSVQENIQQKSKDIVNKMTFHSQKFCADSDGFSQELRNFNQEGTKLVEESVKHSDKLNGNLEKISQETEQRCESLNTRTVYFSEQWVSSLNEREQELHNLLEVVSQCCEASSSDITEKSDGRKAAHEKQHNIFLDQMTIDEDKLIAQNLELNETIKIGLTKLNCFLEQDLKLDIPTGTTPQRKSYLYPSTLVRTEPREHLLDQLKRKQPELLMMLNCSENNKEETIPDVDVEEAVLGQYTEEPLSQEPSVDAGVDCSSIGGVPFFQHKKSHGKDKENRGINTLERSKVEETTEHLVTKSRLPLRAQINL
The series is described as follows: Inhibition of KSP by ATPase assay.

A short description of series [2]: Partition coefficient, log P of the compound. The format is physicochemical. Particulars: octanol/water.
Series [3] can be described thus: Half life in mongrel dog at 0.25 mg/kg, iv. The format is ADME, organism-based, Canis lupus familiaris. Further details: dose 0.25 mg/kg, route intravenous. Particulars: in vivo. In a few lines: (§1)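 Single iv dose of 0.25 mpk given to two mongrel dogs, one male and one female.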
Series [4] is described as follows: Solubility in citrate at pH 6.5. The format is physicochemical. The method in brief: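 Crystalline solid; solubility determined in pH 6.5 citrate buffer.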
Series [5] can be described thus: Clearance in mongrel dog at 0.25 mg/kg, iv. The format is ADME, organism-based, Canis lupus familiaris. Details: dose 0.25 mg/kg, route intravenous. The following applies: in vivo. In a few lines:
as §1

Series [6] in a line: Volume of distribution in mongrel dog at 0.25 mg/kg, iv. The format is ADME, organism-based, Canis lupus familiaris. Details: dose 0.25 mg/kg, route intravenous. Particulars: in vivo, read-out: Vdss. The method in brief:
as §1

Series [7] concerns A2780. The series is described as follows: Mitotic arrest in human A2780 cells. The format is functional, cell-based.
The nature of series [8]: Solubility in citrate at pH 4.0. The format is physicochemical. In a few lines: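 Solubility of crystalline solid determined in citrate buffer at pH 4.0.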
Series [9] can be described thus: Aqueous solubility at pH 10.3. The format is physicochemical. The following applies: aqueous medium. In a few lines:
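Solubility of crystalline material measured in water; final pH of the solution was 10.3.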

The target of series [10] is Voltage-gated inwardly rectifying potassium channel KCNH2 (Homo sapiens, UniProt Q12809). The series is described as follows: Inhibition of hERG expressed in HEK cells by radioligand binding assay. The format is toxicity, cell-based, HEK293. A general note: The hERG channel carries a current that helps repolarise heart muscle cells.
Voltage-gated inwardly rectifying potassium channel KCNH2, sequence (Q12809 whole entry): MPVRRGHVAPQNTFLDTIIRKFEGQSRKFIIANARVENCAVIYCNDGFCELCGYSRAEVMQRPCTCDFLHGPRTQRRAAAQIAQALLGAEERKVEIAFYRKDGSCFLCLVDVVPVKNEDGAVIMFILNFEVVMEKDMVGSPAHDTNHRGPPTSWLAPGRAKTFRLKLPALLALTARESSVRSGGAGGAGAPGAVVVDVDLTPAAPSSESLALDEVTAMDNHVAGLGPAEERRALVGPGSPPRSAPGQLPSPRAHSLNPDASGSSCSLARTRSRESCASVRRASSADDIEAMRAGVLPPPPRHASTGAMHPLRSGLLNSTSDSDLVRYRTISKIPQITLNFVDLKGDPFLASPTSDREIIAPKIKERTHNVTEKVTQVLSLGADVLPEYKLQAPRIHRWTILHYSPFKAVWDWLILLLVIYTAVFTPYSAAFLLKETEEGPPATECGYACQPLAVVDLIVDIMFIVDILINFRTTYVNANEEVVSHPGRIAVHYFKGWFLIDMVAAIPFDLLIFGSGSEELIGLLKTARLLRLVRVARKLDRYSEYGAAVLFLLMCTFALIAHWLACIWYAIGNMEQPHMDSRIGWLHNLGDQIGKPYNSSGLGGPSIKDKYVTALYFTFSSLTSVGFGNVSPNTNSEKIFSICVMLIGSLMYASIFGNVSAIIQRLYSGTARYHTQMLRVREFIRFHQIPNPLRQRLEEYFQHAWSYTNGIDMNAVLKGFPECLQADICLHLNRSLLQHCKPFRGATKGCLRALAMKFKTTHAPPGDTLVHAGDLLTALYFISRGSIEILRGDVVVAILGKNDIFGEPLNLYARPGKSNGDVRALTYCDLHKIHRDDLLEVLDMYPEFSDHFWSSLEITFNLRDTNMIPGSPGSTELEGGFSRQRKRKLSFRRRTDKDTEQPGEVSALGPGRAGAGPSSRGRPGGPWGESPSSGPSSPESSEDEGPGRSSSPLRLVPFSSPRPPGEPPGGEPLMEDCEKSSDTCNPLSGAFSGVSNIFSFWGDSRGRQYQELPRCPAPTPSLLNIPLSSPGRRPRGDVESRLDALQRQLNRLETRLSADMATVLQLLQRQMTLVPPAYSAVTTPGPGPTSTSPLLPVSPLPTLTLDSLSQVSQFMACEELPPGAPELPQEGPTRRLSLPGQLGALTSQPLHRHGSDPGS

`CNC(=O)N1N=C(c2cc(F)ccc2F)CC1(CO)c1ccccc1` (stereo unspecified) came in with an IC50 in [1] of 903 nM. In turn, `CC(=O)N1N=C(c2cc(F)ccc2F)C[C@H]1c1cccc(O)c1` yielded a logP in [2] of 3.1. This compound also showed an IC50 in series [1] of 24.7 nM. This compound also gave a half-life in series [3] of 1 h. In addition, the solubility in series [4] was found to be 29 µg/mL (≈ 0.0917 mM). Also, in [5], the clearance was determined as 22.1 mL/min/kg. The Vd in series [6] was determined as 1.6 L/kg. This compound also yielded an EC50 in [7] of 24.8 nM. As for `CCNC(=O)N1N=C(c2cc(F)ccc2F)CC1(CCCCN1CC2C=CC1C2)c1ccccc1` (stereo unspecified), half-maximal inhibition in series [1] (IC50) required 119 nM. In series [1], `CCNC(=O)N1N=C(c2cc(F)ccc2F)CC1(CCCCO)c1ccccc1` (stereo unspecified) showed an IC50 of 697 nM. Same read-out and setting: to `CCNC(=O)N1N=C(c2cc(F)ccc2F)CC1(CCCCNC(=O)c1ccccc1)c1ccccc1` (stereo unspecified) belongs 892 nM; to `NCCCC1(c2ccccc2)CC(c2cc(F)ccc2F)=NN1C(=O)N1CCCC1` (stereo unspecified), 26 nM.

In [1], `NCCCC1(c2ccccc2)CC(c2cc(F)ccc2F)=NN1C(=O)N1CCOCC1` (stereo unspecified) had an IC50 of 122 nM. Still for that read-out and setting: under `CCNC(=O)N1N=C(c2cc(F)ccc2F)CC1(CCCO)c1ccccc1` (stereo unspecified) stands 745 nM. With `CCNC(=O)N1N=C(c2cc(F)ccc2F)CC1(CCO)c1ccccc1` (stereo unspecified), the midpoint of inhibition in [1], the IC50, lay at 606 nM. In the case of `CCNC(=O)N1N=C(c2cc(F)ccc2F)CC1(CCCCN(C)C)c1ccccc1` (stereo unspecified), the IC50 in series [1] turned out to be 103 nM.

Consider `CCNC(=O)N1N=C(c2cc(F)ccc2F)CC1(CCCCNC(=O)c1ncc[nH]1)c1ccccc1` (stereo unspecified), for which, in series [1], the IC50 was determined as 552 nM.

The compound `CNC(=O)N1N=C(c2cc(F)ccc2F)CC1(C)c1ccccc1` (stereo unspecified) returned a half-inhibitory concentration (IC50) in [1] of 284 nM. In series [1], `CCNC(=O)N1N=C(c2cc(F)ccc2F)CC1(CCCC[N+](C)(C)[O-])c1ccccc1` (stereo unspecified) came in with an IC50 of 585 nM. This IC50 is about 2.1-fold higher than that of the compound before. With `CCNC(=O)N1N=C(c2cc(F)ccc2F)CC1(CCCCN)c1ccccc1` (stereo unspecified), in [1], inhibition was half-maximal at 67 nM (IC50). `CCNC(=O)N1N=C(c2cc(F)ccc2F)CC1(CCN)c1ccccc1` (stereo unspecified): in series [1], the 50% inhibitory concentration (IC50) is 390 nM. For `NCCCC1(c2ccccc2)CC(c2cc(F)ccc2F)=NN1C(=O)N1CCCCC1` (stereo unspecified), the half-inhibitory concentration (IC50) in series [1] came to 85 nM. For `CN(C)C(=O)N1N=C(c2cc(F)ccc2F)C[C@@]1(CCCN)c1ccccc1`, in series [2], the logP was determined as 1.2. Moreover, the IC50 in [1] is 1.9 nM; in series [10] it was 19300 nM. For the same compound, the solubility in series [8] was > 12000 µg/mL; in series [9], 1700 µg/mL (≈ 4.4 mM). Further, in [3], the half-life is 14.7 h. In series [5], the clearance was found to be 14.5 mL/min/kg. Besides, in series [6], the Vd was determined as 14 L/kg. Moreover, the response in series [7] was half-maximal at 5.2 nM (EC50).

`CCNC(=O)N1N=C(c2cc(F)ccc2F)CC1(CCCCNCc1ccccc1)c1ccccc1` (stereo unspecified) came in with an IC50 in series [1] of 100 nM. In series [1], `CN(C)C(=O)N1N=C(c2cc(F)ccc2F)CC1(CCCN)c1ccccc1` (stereo unspecified) gave a half-maximal inhibitory concentration (IC50) of 8 nM.

For `CCNC(=O)N1N=C(c2cc(F)ccc2F)CC1(CCCCNC(=O)c1ccccn1)c1ccccc1` (stereo unspecified), half-maximal inhibition in series [1] (IC50) required 391 nM.

`NCCCC1(c2ccccc2)CC(c2cc(F)ccc2F)=NN1C(=O)N1CCC1` (stereo unspecified) came in with an IC50 in [1] of 55 nM. With `CCNC(=O)N1N=C(c2cc(F)ccc2F)CC1(CCCCNC(=O)c1cnc[nH]1)c1ccccc1` (stereo unspecified), it took 686 nM to reach half-maximal inhibition in series [1] (IC50).

The IC50 is the concentration needed to halve the response being measured. A higher IC50 goes with weaker potency in that assay. What is called logP is the decadic logarithm of the partition coefficient of the neutral form, usually between octanol and water. The low end stands for lower lipophilicity, the high end for higher lipophilicity. By half-life is commonly meant the time needed for the level to fall by half in the phase considered. A lower half-life goes with fast loss. Broadly, the solubility is the concentration that dissolves in the medium under given conditions. Read a low solubility as a poorly soluble substance. One may read the clearance as a measure of how efficiently the substance is removed, as volume per time. A high value points to efficient removal. The term EC50 denotes the concentration giving half of the maximal effect. Higher therefore signals weaker potency.

The record behind these values is ChEMBL document CHEMBL1147831, “Kinesin spindle protein (KSP) inhibitors. Part 4: Structure-based design of 5-alkylamino-3,5-diaryl-4,5-dihydropyrazoles as potent, water-soluble inhibitors of the mitotic kinesin KSP” (Bioorg Med Chem Lett, 2006).
